Measurements reported in ChEMBL document CHEMBL4619820, “Development of Novel AKR1C3 Inhibitors as New Potential Treatment for Castration-Resistant Prostate Cancer” (J Med Chem, 2020).
Active and inactive are the calls of the source. No cut-off for these calls is given here.

Key:
[1] = tested on: CWR22R; assay: Inhibition of pregnenolone-induced cell cell cycle changes in human 22Rv1 cells assessed as reduction in S phase accumulation at 10 uM pre-incubated for 2 hrs before pregnenolone stimulation for 24 hrs by propidium iodide staining based flow cytometry; format: functional
Outline: (§1)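 Cell cycle in 22Rv1: 2 h pretreatment with or without 10 μM inhibitor, then 24 h with 20 nM pregnenolone; G0/G1, S and G2/M fractions determined by flow cytometry.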

[2] = target: T1, Aldo-keto reductase family 1 member C3 (Homo sapiens) (UniProt P42330); assay: Inhibition of AKR1C3 in human 22Rv1 cells assessed as potentiation of enzalutamide-induced apoptosis by measuring reduction in BCl2 level at 10 uM pre-incubated for 2 hrs before addition of pregnenolone for 24 hrs by Western blot analysis; format: cell-based; details: CWR22R
T1 sequence (whole entry): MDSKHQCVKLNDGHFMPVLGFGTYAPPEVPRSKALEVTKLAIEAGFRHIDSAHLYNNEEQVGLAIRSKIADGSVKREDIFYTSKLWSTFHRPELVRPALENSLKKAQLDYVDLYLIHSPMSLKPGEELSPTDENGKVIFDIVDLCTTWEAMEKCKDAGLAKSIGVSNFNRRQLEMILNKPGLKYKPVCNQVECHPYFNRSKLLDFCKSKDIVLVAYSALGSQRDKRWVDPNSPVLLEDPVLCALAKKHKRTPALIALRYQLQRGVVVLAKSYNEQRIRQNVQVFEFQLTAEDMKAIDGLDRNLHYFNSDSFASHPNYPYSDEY
Outline: (§2)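 Apoptotic markers in 22Rv1: 2 h pretreatment with or without 10 μM inhibitor and/or 50 μM enzalutamide, then 24 h 20 nM pregnenolone; Bax/Bcl-2 ratio as percent of control; cleaved caspase-3 also by immunofluorescence with DAPI.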

[3] = target: T1, Aldo-keto reductase family 1 member C3 (Homo sapiens); assay: Inhibition of AKR1C3 in human 22Rv1 cells assessed as potentiation of enzalutamide-induced apoptosis by measuring increase in DNA fragmentation at 10 uM pre-incubated for 2 hrs before addition of pregnenolone for 24 hrs by ethidium bromide staining based DNA agarose gel electrophores method; format: cell-based; details: CWR22R
[4] = tested on: CWR22R; assay: Inhibition of pregnenolone-induced cell cell cycle changes in human 22Rv1 cells assessed as increase in G0/GG1 phase accumulation at 10 uM pre-incubated for 2 hrs before pregnenolone stimulation for 24 hrs by propidium iodide staining based flow cytometry; format: functional; outline: as §1
[5] = tested on: CWR22R; assay: Effect on steroid 5alpha-reductase in human 22Rv1 cells assessed as effect on metabolism of 4AD into testosterone at 10 to 20 uM pre-incubated for 2 hrs before 4AD addition for 24 hrs by EIA; format: cell-based
Outline: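 22Rv1 cells pretreated 2 h with or without 2 μM finasteride and/or inhibitor, then cultured 24 h with 100 nM 4AD; testosterone in cell extracts quantified by EIA and expressed as percent of finasteride-free control.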

[6] = tested on: CWR22R; assay: Induction of apoptosis in human 22Rv1 cells assessed as increase in DNA fragmentation at 10 uM pre-incubated for 2 hrs before addition of pregnenolone for 24 hrs by ethidium bromide staining based DNA agarose gel electrophores method; format: functional, cell-based
[7] = target: T1, Aldo-keto reductase family 1 member C3 (Homo sapiens); assay: Inhibition of AKR1C3 in human 22Rv1 cells assessed as as reduction in TMPRSS2 mRNA expression at 10 to 20 uM pre-incubated for 2 hrs before pregnenolone stimulation for 24 hrs by RT-qPCR analysis; format: cell-based; details: CWR22R
Outline: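 22Rv1 cells pretreated 2 h with test agents, then stimulated 24 h with 20 nM pregnenolone; AR, TMPRSS2 and PSA mRNA measured by RT-qPCR, given as ratio to pregnenolone-free control.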

[8] = tested on: CWR22R; assay: Induction of apoptosis in human 22Rv1 cells assessed as increase in cleaved caspase-3 level at 10 uM pre-incubated for 2 hrs before addition of pregnenolone for 24 hrs by Western blot analysis; format: functional, cell-based; outline: as §2
[9] = target: T1, Aldo-keto reductase family 1 member C3 (Homo sapiens); assay: Inhibition of AKR1C3 in human 22Rv1 cells assessed as induction of ROS generation at 10 uM by DCFH-DA dye based flow cytometric analysis; format: cell-based; details: CWR22R
Outline: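 22Rv1 cells exposed 3 h to 10 μM inhibitor and/or abiraterone, or 50 μM enzalutamide; intracellular ROS by flow cytometry as DCF-positive cells, percent of vehicle control.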

[10] = tested on: CWR22R; assay: Antitumor activity against human 22Rv1 cells xenografted in Balb/c nu/nu athymic mouse assessed as reduction in tumor volume at 100 mg/kg, ip dosed twice per week for 6 weeks; format: functional, organism-based
Outline: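 22Rv1 xenograft mice dosed intraperitoneally with vehicle (control, n=15), 50 mg/kg (n=10) or 100 mg/kg (n=10); tumor size followed over time; body weights recorded.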

[11] = tested on: CWR22R; assay: Antitumor activity against human 22Rv1 cells xenografted in Balb/c nu/nu athymic mouse assessed as increase in necrotic region in tumor tissue at 100 mg/kg, ip dosed twice per week for 6 weeks by H and E staining dependent light microscopy based histopathological analysis; format: functional, organism-based
Outline: (§3)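 Tumor tissue, plus liver, kidney and lung, from xenografted mice given ip 50 or 100 mg/kg; sections stained with hematoxylin and eosin and examined at ×40 for necrotic areas.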

[12] = Toxicity in Balb/c nu/nu athymic mouse xenografted with human 22Rv1 cells assessed as effect on kidney histology at 100 mg/kg, ip dosed twice per week for 6 weeks by H and E staining dependent light microscopy based histopathological analysis; format: organism-based, CWR22R; details: in vivo, 1008 h
Outline: (§4)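 Mice carrying 22Rv1 xenografts were dosed intraperitoneally, with vehicle controls n=15 and treated groups n=10. Tissue sections of kidney, liver and lung were stained with hematoxylin and eosin and examined by light microscopy at ×40 magnification for histopathological changes.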

[13] = Toxicity in Balb/c nu/nu athymic mouse xenografted with human 22Rv1 cells assessed as effect on body weight at 100 mg/kg, ip dosed twice per week for 6 weeks […]; format: organism-based, CWR22R; details: in vivo, 1008 h
Outline: (§5)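 Mice carrying 22Rv1 xenografts received intraperitoneal injections. The vehicle control group had n=15 and each treated dose group had n=10. Average body weights were compared between treated and vehicle-control mice.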

[14] = Toxicity in Balb/c nu/nu athymic mouse xenografted with human 22Rv1 cells assessed as effect on liver histology at 100 mg/kg, ip dosed twice per week for 6 weeks by H and E staining dependent light microscopy based histopathological analysis; format: organism-based, CWR22R; details: in vivo, 1008 h; outline: as §4
[15] = Toxicity in Balb/c nu/nu athymic mouse xenografted with human 22Rv1 cells assessed as effect on lung histology at 50 mg/kg, ip dosed twice per week for 6 weeks by H and E staining dependent light microscopy based histopathological analysis; format: organism-based, CWR22R; details: in vivo, 1008 h; outline: as §4
[16] = tested on: CWR22R; assay: Antitumor activity against human 22Rv1 cells xenografted in Balb/c nu/nu athymic mouse assessed as increase in necrotic region in tumor tissue at 50 mg/kg, ip dosed twice per week for 6 weeks by H and E staining dependent light microscopy based histopathological analysis; format: functional, organism-based; outline: as §3
[17] = Toxicity in Balb/c nu/nu athymic mouse xenografted with human 22Rv1 cells assessed as effect on kidney histology at 50 mg/kg, ip dosed twice per week for 6 weeks by H and E staining dependent light microscopy based histopathological analysis; format: organism-based, CWR22R; details: in vivo, 1008 h; outline: as §4
[18] = Toxicity in Balb/c nu/nu athymic mouse xenografted with human 22Rv1 cells assessed as effect on liver histology at 50 mg/kg, ip dosed twice per week for 6 weeks by H and E staining dependent light microscopy based histopathological analysis; format: organism-based, CWR22R; details: in vivo, 1008 h; outline: as §4
[19] = Toxicity in Balb/c nu/nu athymic mouse xenografted with human 22Rv1 cells assessed as effect on body weight at 50 mg/kg, ip dosed twice per week for 6 weeks by H and E staining dependent light microscopy based histopathological analysis; format: organism-based, CWR22R; details: in vivo, 1008 h; outline: as §5

N=c1oc2c(O)cccc2cc1C(=O)Nc1ccc(F)cc1
inhibition [1]: Active | inhibition [2]: Active | inhibition [3]: Active | inhibition [4]: Active | Activity [5]: inactive | Activity [6]: Active | inhibition [7]: Active | Activity [8]: Active | inhibition [9]: Active

CCc1cccc(NC(=O)c2cc3cccc(O)c3oc2=N)c1
Activity [10]: Active | Activity [11]: Active | Activity [12]: Non-Toxic | Activity [13]: Non-Toxic | Activity [14]: Non-Toxic

Cc1ccc(NC(=O)c2cc3cccc(O)c3oc2=N)cc1
Activity [15]: Non-Toxic | Activity [16]: Active | inhibition [1]: Active | Activity [17]: Non-Toxic | inhibition [2]: Active | inhibition [3]: Active | inhibition [4]: Active | Activity [18]: Non-Toxic | Activity [5]: inactive | Activity [6]: Active | inhibition [7]: Active | Activity [8]: Active | inhibition [9]: Active | Activity [19]: Non-Toxic
